We go through 13 compounds from ChEMBL document CHEMBL1153783, “Synthesis and vasodilatory activity of some amide derivatives of 6-(4-carboxymethyloxyphenyl)-4,5-dihydro-3(2H)-pyridazinone” (Eur J Med Chem, 2009).

Assay [1] concerns Aorta. In words: Vasodilatory activity in Wistar rat thoracic aortic ring assessed as inhibition of phenylephrine-induced contraction treated after phenylephrine challenge. It is filed as functional, tissue-based. To be noted: for IC50: Rattus norvegicus, Wistar, Aorta. The gist of the method:
(§1)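 Thoracic aortic rings were taken from Wistar rats of either sex (300–400 g) and held in PSS at 37 °C under O2/CO2 (95:5), equilibrated ≥90 min. Rings were precontracted with 10^-6 M phenylephrine, then given cumulative additions of 10^-8 to 10^-5 M at 30 min intervals, one compound per ring. Relaxation was read as % of initial contraction. A sigmoidal fit gave pD2 and Emax, reported as mean ± SEM of 4 or 8 experiments.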

The subject of assay [2] is Aorta. In words: Vasodilatory activity in Wistar rat thoracic aortic ring assessed as inhibition of phenylephrine-induced contraction at 10 uM treated after phenylephrine challenge. It is filed as functional. The gist of the method:
as §1

The subject of assay [3] is Aorta. As to the kind of experiment: Ratio of hydralazine IC50 to compound IC50 for inhibition of phenylephrine-induced contraction in Wistar rat thoracic aortic ring. It is filed as functional.
In assay [4] the test system is Aorta. In words: Ratio of SK&F-93741 IC50 to compound IC50 for inhibition of phenylephrine-induced contraction in Wistar rat thoracic aortic ring. It is filed as functional.

Broadly, the Emax is the size of the effect at its maximum, as opposed to the concentration needed. A word on the IC50: it is the midpoint of a concentration-inhibition curve.

On to `NNc1nncc2ccccc12` [HYDRALAZINE], for which, in the assay on Aorta [1], the pD2 turned out to be 6.6. The Emax at 10 µM in the assay on Aorta [2] is 55%.

Consider `CC1CC(=O)NN=C1c1ccc(OCC(=O)n2ccnc2)cc1` (stereo not drawn), for which, in the assay with Aorta [2], the maximum response (Emax) at 10 µM came to 32%. For the compound `CC1CC(=O)NN=C1c1ccc(OCC(=O)N2CCOCC2)cc1` (stereo not drawn), in the assay with Aorta [2], the Emax at 10 µM worked out at 17.6%. For `CC(=O)Nc1ccc(C2=NNC(=O)CC2C)cc1` (stereo not drawn), the pD2 in the assay on Aorta [1] stood at 7. Moreover, the Emax at 10 µM in the assay on Aorta [2] was found to be 61.1%. As for `O=C1CCC(c2ccc(OCC(=O)N3CCCC3)cc2)=NN1`, in the assay on Aorta [1], the pD2 turned out to be 5.9 and the IC50 is 1.02 µM. For the same compound, the Emax at 10 µM with Aorta [2] worked out at 52.2%. In the same order, the values of `O=C1CCC(c2ccc(OCC(=O)N3CCCCC3)cc2)=NN1` are 5.9, 0.91 µM and 61.6%. With `O=C1CCC(c2ccc(OCC(=O)N3CCOCC3)cc2)=NN1`, the Emax at 10 µM in the assay with Aorta [2] came out at 41.8%. For `O=C1CCC(c2ccc(OCC(=O)n3ccnc3)cc2)=NN1`, in the assay with Aorta [2], the Emax at 10 µM was 3.7%. Take `O=C(COc1ccc(C2=NN(c3ccc(F)cc3)C(=O)CC2)cc1)N1CCCC1`: the Ratio IC50 in the assay on Aorta [3] worked out at 4.5. Besides, in the assay on Aorta [1], the pD2 was 7.2 and the IC50 was 0.051 µM. The Ratio IC50 in the assay with Aorta [4] was determined as 1.7. In addition, the Emax at 10 µM in the assay with Aorta [2] was found to be 61.8%. As to `O=C(COc1ccc(C2=NN(c3ccccc3)C(=O)CC2)cc1)N1CCCCC1`, in the assay with Aorta [2], the Emax at 10 µM came to 16.2%.

Consider `CN1CCN(C(=O)COc2ccc(C3=NNC(=O)CC3)cc2)CC1`, for which the Emax at 10 µM in the assay on Aorta [2] was found to be 23.9%.

For `CC1CC(=O)NN=C1c1ccc(OCC(=O)N2CCCCC2)cc1` (stereo not drawn), the Emax at 10 µM in the assay with Aorta [2] came to 29.8%.

Consider `CC1CC(=O)NN=C1c1ccc(OCC(=O)N2CCCC2)cc1` (stereo not drawn), for which the Emax at 10 µM with Aorta [2] is 21.7%.
